Key:
[1] = test system: Leishmania donovani; experiment: Antileishmanial activity against wild type Leishmania donovani HU3 amastigotes infected in mouse peritoneal macrophage assessed as inhibition of parasite growth incubated for 72 hrs by giemsa staining based analysis; assay type: functional, organism-based
How it was run: (§1)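 Mouse peritoneal macrophages in DMEM + 10% heat-inactivated FBS, penicillin/streptomycin; 1 × 10^5 cells per well on coverslips, adhered overnight at 37 °C, 5% CO2, non-adherent cells washed off. Infected overnight with late-log promastigotes at parasite:macrophage 40:1. Compound exposure 72 h at 37 °C; Giemsa stain, amastigotes per 100 macrophages counted, IC50 derived; means ± SD of 3–4 independent experiments.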

[2] = Metabolic stability in rat liver microsome assessed as parent compound remaining at 50 degreeC measured after 16 mins after heat treatment by HPLC analysis; conditions: liver microsomes, heat-treated
[3] = target: T1, Voltage-gated inwardly rectifying potassium channel KCNH2 (Homo sapiens, UniProt Q12809); experiment: Inhibition of human ERG stably overexpressed in HEK293 cells incubated for 30 mins by FLIPR assay; assay type: toxicity, cell-based; conditions: for IC25: human, hek293, 0.5 h, time 30 min
[4] = test system: RAW264.7; experiment: Cytotoxicity against mouse RAW264.7 cells assessed as inhibition of cell growth incubated for 72 hrs by MTS assay; assay type: functional, cell-based; conditions: RAW264.7, 72 h
How it was run: (§2)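 Cells in DMEM + 10% heat-inactivated FBS with penicillin/streptomycin at 37 °C, 5% CO2. They were seeded at 1 × 10^4/well and incubated with a concentration series for 72 h at 37 °C. Viability was read by MTS/PMS assay at 490 nm and IC50 derived.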

[5] = Metabolic stability in rat liver S9 fraction assessed as compound remaining at 20 uM measured after 32 mins in presence of NADP and GSH by HPLC analysis; assay type: ADME, subcellular; conditions: read-out: Stability
How it was run: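 Rat liver S9 (final 4 mg/mL) in 50 mM phosphate pH 7.4 with NADPH-regenerating system (0.3 mM NADP+, 5.3 mM glucose-6-phosphate, G6PDH), 10 mM MgCl2 and 5 mM EDTA. Pre-warmed 10 min at 37 °C, then 20 μM compound and 5.5 μM GSH added. Samples taken at 0, 16 and 32 min were quenched in ice-cold acetonitrile. HPLC (254/280 nm) peak area was expressed relative to 0 min.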

[6] = Metabolic stability in rat liver microsome assessed as drug metabolism measured up to 32 mins in absence of inhibitor by HPLC analysis relative to control; conditions: liver microsomes, without inhibitor
[7] = test system: Leishmania braziliensis; experiment: Antileishmanial activity against wild type Leishmania braziliensis UA847 amastigotes infected in mouse peritoneal macrophage assessed as inhibition of parasite growth incubated for 72 hrs by giemsa staining based analysis; assay type: functional, organism-based
How it was run: (§3)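 Mouse peritoneal macrophages (1 × 10^5/well on coverslips, DMEM + 10% heat-inactivated FBS, penicillin/streptomycin) adhered overnight at 37 °C, 5% CO2. They were infected overnight with late-log promastigotes at a 20:1 parasite:macrophage ratio. Cells were then treated with compound for 72 h at 37 °C and Giemsa-stained. Amastigotes per 100 macrophages were counted to derive IC50; mean ± SD of 3–4 independent experiments.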

[8] = Cytotoxicity against mouse L929 cells assessed as inhibition of cell growth incubated for 72 hrs by MTS assay; assay type: toxicity, cell-based; how it was run: as §2
[9] = test system: Leishmania donovani; experiment: Antileishmanial activity against wild type Leishmania donovani HU3 promastigotes […] assessed as inhibition of parasite growth incubated for 72 hrs by automatic microtiter plate reader analysis; assay type: functional, organism-based
[10] = Cytotoxicity against mouse peritoneal macrophage assessed as inhibition of cell growth incubated for 72 hrs by giemsa staining based analysis; assay type: toxicity; conditions: peritoneal macrophages
[11] = Hepatotoxicity against mouse TAMH cells assessed as cell viability at 7.8 to 125 uM incubated for 24 to 48 hrs by MTT assay; assay type: toxicity, cell-based; conditions: dose lower 7.8 µM, time lower 24 hrs, dose upper 125 µM, time upper 48 hrs, read-out: Activity
How it was run: (§4)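 TAMH mouse liver cells in FCS-free DMEM/F12 with 5% PANEXIN NTA, 10 mM nicotinamide and gentamicin. Seeded at 20 000/well and attached 24 h at 37 °C, 5% CO2. DMSO-diluted compounds were applied for 24 or 48 h. MTT was added for 4 h, formazan dissolved in DMSO and A570 read. Viability was background-corrected and expressed relative to DMSO controls; mean ± SD, ≥3 experiments.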

[12] = test system: Leishmania major; experiment: Antileishmanial activity against wild type Leishmania major FV1 promastigotes […] assessed as inhibition of parasite growth incubated for 72 hrs by automatic microtiter plate reader analysis; assay type: functional, organism-based
How it was run: (§5)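 Promastigotes were grown in Schneider's medium (4 mM glutamine, gentamicin, 10% heat-inactivated FBS, pH 6.9, 27 °C). Cells were seeded at 1.5 × 10^5/well and exposed to a concentration series for 72 h at 27 °C.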

[13] = test system: Leishmania donovani; experiment: Antileishmanial activity against miltefosine resistant Leishmania donovani HU3MILR40 amastigotes infected in mouse peritoneal macrophage assessed as inhibition of parasite growth incubated for 72 hrs by giemsa staining based analysis; assay type: functional, organism-based; how it was run: as §1
[14] = test system: Leishmania donovani; experiment: Antileishmanial activity against miltefosine resistant Leishmania donovani HU3MILR40 promastigotes […] assessed as inhibition of parasite growth incubated for 72 hrs by automatic microtiter plate reader analysis; assay type: functional, organism-based
How it was run: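 Promastigote (free parasite) assay: Schneider's Drosophila medium with 4 mM glutamine, 25 μg mL−1 gentamicin, 10% heat-inactivated FBS, pH 6.9, 27 °C. 1.5 × 10^5 promastigotes per well exposed to a concentration series for 72 h at 27 °C.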

[15] = Metabolic stability in rat liver microsome assessed as compound remaining at 20 uM measured after 32 mins in presence of NADP and GSH by HPLC analysis; assay type: ADME; conditions: liver microsomes, read-out: Stability
How it was run: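 Rat liver microsomes (final 2 mg/mL) in 50 mM phosphate pH 7.4 with 0.3 mM NADP+, 5.3 mM glucose-6-phosphate, G6PDH, 10 mM MgCl2 and 5 mM EDTA. 20 μM compound added at 37 °C. Aliquots at 0, 16 and 32 min were quenched in ice-cold acetonitrile and centrifuged. HPLC peak area at 254/280 nm was expressed relative to 0 min.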

[16] = test system: Leishmania amazonensis; experiment: Antileishmanial activity against wild type Leishmania amazonensis LV78 promastigotes […] assessed as inhibition of parasite growth incubated for 72 hrs by automatic microtiter plate reader analysis; assay type: functional, organism-based; how it was run: as §5
[17] = test system: Leishmania amazonensis; experiment: Antileishmanial activity against wild type Leishmania amazonensis LV78 amastigotes infected in mouse peritoneal macrophage assessed as inhibition of parasite growth incubated for 72 hrs by giemsa staining based analysis; assay type: functional, organism-based; how it was run: as §3
[18] = test system: Leishmania braziliensis; experiment: Antileishmanial activity against wild type Leishmania braziliensis UA847 promastigotes […] assessed as inhibition of parasite growth incubated for 72 hrs by automatic microtiter plate reader analysis; assay type: functional, organism-based; how it was run: as §5
[19] = target: T1, Voltage-gated inwardly rectifying potassium channel KCNH2; experiment: Inhibition of human ERG stably overexpressed in HEK293 cells at 100 uM incubated for 30 mins by FLIPR assay; assay type: toxicity, cell-based; conditions: hek293, 0.5 h, 100 µM
How it was run: (§6)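 HEK-293 cells stably expressing hERG, seeded at 60 000/well and grown 24 h. Compounds were added in DMSO (final 0.5%) and incubated 30 min in the dark. After 20 s baseline, Tl+ stimulus (3 mM) was added and fluorescence (ex 485/em 535 nm) recorded for 2.5 min.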

[20] = Hepatotoxicity against human HepG2 cells assessed as cell viability at 125 uM incubated for 48 hrs by MTT assay; assay type: toxicity, cell-based; conditions: hepg2, 48 h, 125 µM
How it was run: (§7)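 HEP-G2 cells in RPMI 1640 + 10% heat-inactivated FBS, penicillin/streptomycin. Seeded at 15 000/well and attached 24 h at 37 °C, 5% CO2. Compounds were serially diluted in DMSO, with 24 or 48 h exposure. MTT (2.5 mg/mL solution) was added for 4 h, formazan dissolved in DMSO and A570 read. Viability was background-corrected against DMSO-treated cell controls; mean ± SD, ≥3 experiments.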

[21] = Hepatotoxicity against mouse TAMH cells assessed as cell viability at 125 uM incubated for 48 hrs by MTT assay; assay type: toxicity, cell-based; how it was run: as §4
[22] = Hepatotoxicity against human HepG2 cells assessed as cell viability at 62.5 uM incubated for 48 hrs by MTT assay; assay type: toxicity, cell-based; conditions: read-out: Activity; how it was run: as §7
[23] = target: T2, hERG (KCNH2) (Homo sapiens, UniProt Q12809); experiment: Inhibition of human ERG stably overexpressed in HEK293 cells assessed as remaining activity at 25 uM incubated for 30 mins by FLIPR assay; assay type: toxicity, cell-based; conditions: HEK293 cells stably overexpressing hERG, read-out: Activity; how it was run: as §6
[24] = target: T2, hERG (KCNH2); experiment: Inhibition of human ERG stably overexpressed in HEK293 cells assessed as remaining activity at 6 uM incubated for 30 mins by FLIPR assay; assay type: toxicity, cell-based; conditions: HEK293 cells stably overexpressing hERG, read-out: Activity; how it was run: as §6
[25] = Metabolic stability in rat liver microsome assessed as parent compound remaining at 50 degreeC measured after 32 mins after heat treatment by HPLC; conditions: liver microsomes, heat-treated
[26] = Hepatotoxicity against mouse TAMH cells assessed as cell viability at 62.5 uM incubated for 48 hrs by MTT assay; assay type: toxicity, cell-based; conditions: read-out: Activity; how it was run: as §4

T1 sequence (Q12809 whole entry): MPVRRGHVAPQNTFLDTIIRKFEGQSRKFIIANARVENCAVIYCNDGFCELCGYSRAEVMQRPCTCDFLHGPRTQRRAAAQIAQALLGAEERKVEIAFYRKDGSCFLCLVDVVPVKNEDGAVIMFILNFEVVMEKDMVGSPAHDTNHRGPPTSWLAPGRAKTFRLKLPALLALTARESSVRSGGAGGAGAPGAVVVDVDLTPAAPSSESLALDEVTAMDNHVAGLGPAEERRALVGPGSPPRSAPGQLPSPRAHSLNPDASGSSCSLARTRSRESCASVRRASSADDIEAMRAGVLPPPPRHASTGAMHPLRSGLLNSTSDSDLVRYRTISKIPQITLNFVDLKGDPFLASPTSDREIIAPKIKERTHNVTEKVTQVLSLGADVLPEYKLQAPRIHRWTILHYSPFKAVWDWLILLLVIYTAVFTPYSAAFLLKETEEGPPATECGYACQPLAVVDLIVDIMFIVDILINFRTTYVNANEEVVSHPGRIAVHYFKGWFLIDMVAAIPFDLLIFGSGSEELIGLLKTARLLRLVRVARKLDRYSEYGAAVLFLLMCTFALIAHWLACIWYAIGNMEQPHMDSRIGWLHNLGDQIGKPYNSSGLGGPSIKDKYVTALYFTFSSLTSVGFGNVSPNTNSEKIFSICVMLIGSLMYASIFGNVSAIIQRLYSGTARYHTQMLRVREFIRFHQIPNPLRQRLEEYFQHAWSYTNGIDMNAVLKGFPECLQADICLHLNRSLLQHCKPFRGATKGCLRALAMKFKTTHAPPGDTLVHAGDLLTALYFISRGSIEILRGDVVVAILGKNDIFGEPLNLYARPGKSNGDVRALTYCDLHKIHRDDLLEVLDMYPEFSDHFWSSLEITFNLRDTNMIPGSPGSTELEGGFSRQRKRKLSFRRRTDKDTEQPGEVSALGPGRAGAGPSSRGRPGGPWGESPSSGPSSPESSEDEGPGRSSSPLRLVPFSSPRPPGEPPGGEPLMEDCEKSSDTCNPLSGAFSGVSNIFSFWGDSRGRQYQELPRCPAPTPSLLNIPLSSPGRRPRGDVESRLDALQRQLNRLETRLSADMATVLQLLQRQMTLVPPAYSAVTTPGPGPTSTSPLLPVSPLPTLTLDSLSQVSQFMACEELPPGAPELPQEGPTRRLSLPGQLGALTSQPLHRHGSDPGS
T2 sequence (Q12809 whole entry): as above

## CCc1ccc(OCc2ncc([N+](=O)[O-])n2C)cc1
[1]
  IC50: > 10 µM
[2]
  remaining at 16 min: 16%
[3]
  IC25: 14.9 µM
[4]
  IC50: > 68.5 µM
[5]
  remaining at 32 min, 20 µM: 96.4%
[6]
  metabolised at 32 min: 100%
[7]
  IC50: > 10 µM
[8]
  IC50 at 72 h: 71.8 µM
[9]
  IC50: 5 µM
[10]
  IC50 at 72 h: > 100 µM
[11]
  viability at up to 125 µM: > 50%
[12]
  IC50: 1.4 µM
[13]
  IC50: > 10 µM
[14]
  IC50: 5.3 µM
[15]
  remaining at 32 min, 20 µM: 0%
[16]
  IC50: 4.5 µM
[17]
  IC50: > 10 µM
[18]
  IC50: 3.9 µM

## Cn1c([N+](=O)[O-])cnc1COc1ccc([S+](C)[O-])cc1 (centres undefined) [FEXINIDAZOLE SULFOXIDE]
[3]
  IC25: > 100 µM
[4]
  IC50: > 100 µM
[5]
  remaining at 32 min, 20 µM: 100%
[8]
  IC50 at 72 h: > 100 µM
[9]
  IC50: 3.4 µM
[11]
  viability at up to 125 µM: > 50%
[12]
  IC50: 1.4 µM
[19]
  inhibition (INH): Not_active
[14]
  IC50: 4.3 µM
[20]
  Activity: Non-toxic
[15]
  remaining at 32 min, 20 µM: 100%
[21]
  Activity: Non-toxic
[16]
  IC50: 7.8 µM
[18]
  IC50: 4.3 µM

## CSc1ccc(OCc2ncc([N+](=O)[O-])n2C)cc1 [FEXINIDAZOLE]
[1]
  IC50: > 10 µM
[3]
  IC50: ~10.7 µM
  IC25: 8.6 µM
[4]
  IC50: > 100 µM
[5]
  remaining at 32 min, 20 µM: 73.4%
[6]
  metabolised at 32 min: 100%
[7]
  IC50: > 10 µM
[8]
  IC50 at 72 h: > 100 µM
[9]
  IC50: 3.3 µM
[10]
  IC50 at 72 h: > 82 µM
[22]
  viability at 48 h, 62.5 µM: 95%
[23]
  activity at 0.5 h, 25 µM: 34%
[12]
  IC50: 1.9 µM
[24]
  activity at 0.5 h, 6 µM: 78%
[13]
  IC50: > 10 µM
[25]
  remaining at 32 min: 11%
[14]
  IC50: 5.5 µM
[15]
  remaining at 32 min, 20 µM: 0%
[26]
  viability at 48 h, 62.5 µM: 90%
[16]
  IC50: 7 µM
[17]
  IC50: > 10 µM
[18]
  IC50: 3.9 µM

Reference: ChEMBL document CHEMBL6134787, “Fexinidazole optimization: enhancing anti-leishmanial profile, metabolic stability and hERG safety” (RSC Med Chem, 2024)
